The values below come from ChEMBL document CHEMBL4049419, “Structure-Based Discovery of New Antagonist and Biased Agonist Chemotypes for the Kappa Opioid Receptor” (J Med Chem, 2017).

Activity calls are given as the source filed them. No cut-off for these calls is given here. A value given as a limit tells only on which side of the number the result lay.

Assay [1] deals with T1, Kappa-type opioid receptor (Homo sapiens, UniProt P41145). Nature of the assay: Displacement of 3H-U69593 from human KOR expressed in HEK293 cells at 50 uM after 90 mins by micro beta scintillation counting analysis. Format: cell-based. The procedure, abridged:
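Primary screen of 3H-U69593 binding at cloned human KOR in HEK293 cells, using a single compound concentration of 50 µM tested in quadruplicate. Percent inhibition of radioligand binding is reported.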

In assay [2] the target is T1, Kappa-type opioid receptor. Briefly: Displacement of 3H-U69593 from human KOR expressed in HEK293 cells after 90 mins by micro beta scintillation counting analysis. The class given is cell-based. The procedure, abridged: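 Competition binding with 3H-U69593 at cloned human KOR expressed in HEK293 cells. Ki was derived from the curves; normalized data from three independent assays were pooled, mean ± SEM.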
(Displacement assays read how much labelled ligand stays bound in the presence of the test substance.)

For assay [3], the species on record is Homo sapiens. Briefly: Ratio of Ki for KOR H291A mutant (unknown origin) to Ki for human KOR expressed in HEK293 cells. The class given is cell-based.
The target in assay [4] is T1, Kappa-type opioid receptor. Nature of the assay: Antagonist activity at human KOR expressed in HEK293T cells coexpressing Gi assessed as Gi-mediated inhibition of cAMP production incubated for 15 mins followed by Gs activator isoproterenol addition measured after 15 mins by luciferase reporter gene assay. The class given is functional, cell-based. The settings on record: HEK-293T. The procedure, abridged: (§1)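 HEK293T cells co-transfected with human KOR and GloSensor split-luciferase cAMP biosensor, plated 15,000 cells/well overnight. Loaded 1 h with 4 mM luciferin in 20 mM HEPES/HBSS pH 7.4. Compounds preincubated 15 min, Sal A 20 nM added for 15 min, then isoproterenol (200 nM final) to drive Gs; luminescence read 15 min later. Sal A shifts analysed by Schild analysis to give KB.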
In general terms: Changes in cAMP serve as a functional read-out for many G protein-coupled receptors.

Assay [5] addresses T1, Kappa-type opioid receptor. Nature of the assay: Antagonist activity at KOR (unknown origin) expressed in HTLA cells assessed as inhibition of Sal A-induced beta-arrestin recruitment preincubated for overnight followed by Sal-A addition at 30 mins post compound treatment measured after 20 mins by Bright-Glo luminescence assay. Format: cell-based. Summed up: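 HTLA cells transfected overnight, plated at 15,000 cells/well in DMEM with 1% dialyzed FBS on poly-L-Lys, rested ≥6 h. Test compounds added, then Sal A 30 nM 30 min later; overnight incubation. BrightGlo reagent 20 min at room temperature in the dark; luminescence read. Normalized data, mean ± SEM from at least 4 measurements.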
In general terms: Activated receptors often draw arrestin, which recruitment assays turn into a signal.

Assay [6] is filed under the species Homo sapiens. Nature of the assay: Ratio of Ki for KOR I294A mutant (unknown origin) to Ki for human KOR expressed in HEK293 cells. The class given is cell-based.
The species entered for assay [7] is Homo sapiens. Nature of the assay: Ratio of Ki for KOR M142A mutant (unknown origin) to Ki for human KOR expressed in HEK293 cells. Format: cell-based.
For assay [8], the target named is T1, Kappa-type opioid receptor. Briefly: Antagonist activity at human KOR expressed in HEK293T cells coexpressing Gi assessed as inhibition of Sal A-induced Gi-mediated reduction of cAMP production incubated for 15 mins followed by Sal A addition for 15 mins and susequent addition of Gs activator isoproterenol measured after 15 mins by luciferase reporter gene assay. Format: functional, cell-based. Summed up: as §1

Assay [9] concerns Kappa-type opioid receptor (Homo sapiens), P41145 [M142A]. Nature of the assay: Displacement of 3H-U69593 from KOR M142A mutant (unknown origin). The procedure, abridged:
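Single-point KOR mutants were retested alongside wild-type receptor in ³H-U69593 competition binding. 12-point concentration-response from 100 µM to 10 nM, run in triplicate; Ki derived.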

Assay [10] has as its target T1, Kappa-type opioid receptor. Nature of the assay: Agonist activity at human KOR expressed in HEK293T cells coexpressing Gi assessed as Gi-mediated inhibition of cAMP production at 10 uM incubated for 15 mins followed by Gs activator isoproterenol addition measured after 15 mins by luciferase reporter gene assay relative to Sal-A. Format: functional, cell-based. As to conditions: HEK-293T. Summed up: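 HEK293T cells co-transfected with human KOR and a split-luciferase GloSensor cAMP biosensor, plated overnight at 15,000 cells/well in DMEM + 1% dialyzed FBS. Loaded 1 h with 20 mM HEPES/1× HBSS pH 7.4 containing 4 mM luciferin. Drug added for 15 min, then isoproterenol (200 nM final, Gs activation via endogenous β2 receptors); luminescence read 15 min later.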

For orientation: inhibition means the percentage by which the read-out fell short of the control. A word on the IC50: it is the concentration needed to halve the response being measured.

T1 sequence (P41145 whole entry): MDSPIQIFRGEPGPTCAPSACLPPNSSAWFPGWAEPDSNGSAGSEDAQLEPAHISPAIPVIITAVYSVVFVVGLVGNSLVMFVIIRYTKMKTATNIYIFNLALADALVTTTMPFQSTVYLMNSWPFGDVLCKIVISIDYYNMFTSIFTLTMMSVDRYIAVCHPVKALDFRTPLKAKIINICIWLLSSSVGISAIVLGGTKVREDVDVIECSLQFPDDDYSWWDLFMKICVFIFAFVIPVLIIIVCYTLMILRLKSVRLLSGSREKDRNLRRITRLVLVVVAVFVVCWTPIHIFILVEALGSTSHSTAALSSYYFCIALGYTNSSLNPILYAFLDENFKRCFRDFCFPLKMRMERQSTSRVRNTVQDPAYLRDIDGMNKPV
Chain of Kappa-type opioid receptor (Homo sapiens), P41145 [M142A] (P41145 whole entry M142A): as the sequence (P41145 whole entry) above, with M142A counted along it

`CSc1ccc(CN(CCO)Cc2ccc(-c3ccn[nH]3)s2)cc1`: the inhibition in assay [1] came to 53%. Moreover, in assay [2] (read-out: Ki), the Ki was determined as 3000 nM.
The corresponding values for `Cc1cc2oc(C(=O)NCC(c3ccco3)N3CCCC3)c(C)c2cc1C` (centres undefined) are 77.5% and 1100 nM.
On to `Oc1cccc(C(O)CNCc2ccc(Cl)cc2Cl)c1` (centres undefined), for which the Ratio Ki in the assay filed under Homo sapiens [3] is above 10; in the assay listed under Homo sapiens [6], above 10; in the assay listed under Homo sapiens [7], 10. In addition, the inhibition in assay [1] was 97.9%; in [5] it was “Dose-dependent effect”; in assay [8] (HEK-293T) it was “Dose-dependent effect”. In addition, the Kb is 170 nM in assay [4] and 166 nM in [8] (read-out: pA2 (converted)). In addition, the Ki in [2] (read-out: Ki) is 90 nM; in [2] (read-out: pKi (converted)), 83.2 nM; in assay [5] it was 230 nM. In addition, the IC50 in assay [5] came out at 1100 nM.
Turning to `CN(Cc1ccccc1NC(=O)NCc1ccoc1)C1CCCCC1`, in [1], the inhibition was 76.5%. For the same compound, the Ki in assay [2] (read-out: Ki) was determined as 2300 nM.
The corresponding values for `Cc1ncsc1CN1CCCCC1CCc1cccc(O)c1` (centres undefined) are 96.9% and 350 nM.
On to `Cc1ccc(C(CNC(=O)c2oc3ccc(F)cc3c2C)N2CCCC2)o1` (centres undefined), for which the inhibition in [1] was 75.8%; in [10], 40 to 60%. For the same compound, the Ki in assay [2] (read-out: Ki) is 660 nM; in [2] (read-out: pKi (converted)), 646 nM. For the same compound, the inhibition entry in assay [9] is “Active”.
Turning to `NC(=O)c1cc(S(=O)(=O)NC2CCN(Cc3ccccc3)CC2)cs1`, the inhibition in [1] was found to be 47.3%. In addition, the Ki in assay [2] (read-out: Ki) worked out at 9800 nM.
For `Cc1ccc(C(CNC(=O)c2oc3ccccc3c2C)N2CCCC2)o1` (centres undefined), the figures for the inhibition in [1] and in [10] were 69.1% and 40 to 60%, respectively. Also, the Ki was 380 nM in [2] (read-out: Ki) and 363 nM in [2] (read-out: pKi (converted)). The inhibition entry in [9] was “Active”.
Take `Cc1cccc(C(O)CNC(C)Cn2cc(Br)cn2)c1` (centres undefined): in assay [1], the inhibition came to 49.8%. Also, in assay [2] (read-out: Ki), the Ki turned out to be 6400 nM.
With `Cc1nc(O)cc(C2CCN(Cc3ccc(C4CCCC4)s3)CC2)n1`, in assay [1], the inhibition came to 73.7%. The Ki in assay [2] (read-out: Ki) is 8100 nM.
The corresponding values for `Cc1cc(S(=O)(=O)NCC(=O)NC2CCC2NC(C)C)ccc1F` (centres undefined) are 49.1% and 6200 nM.
`COc1ccc2oc(C(=O)NCC(c3ccco3)N3CCCC3)c(C)c2c1` (centres undefined) showed an inhibition in assay [1] of 74%. For the same compound, in assay [2] (read-out: Ki), the Ki was determined as 720 nM.
The corresponding values for `CC(CCc1ccc(O)cc1)NCCc1ccccc1` (centres undefined) are 70.2% and 6600 nM.
With `c1ccc(CN2CCC(Nc3nc4ccccc4o3)C2)cc1` (centres undefined), the inhibition in assay [1] was 77.5%; in [10] it was 40 to 60%. Besides, the Ki in assay [2] (read-out: Ki) was 2600 nM.
Consider `O=C(NC[C@@H](c1ccco1)N1CCCC1)c1cc2ccccc2o1`, for which, in [1], the inhibition came to 64%. The Ki is 950 nM in [2] (read-out: Ki) and 912 nM in assay [2] (read-out: pKi (converted)).
Consider `COC(=O)[C@@H]1C[C@H](OC(C)=O)C(=O)[C@H]2[C@@]1(C)CC[C@H]1C(=O)O[C@H](c3ccoc3)C[C@]21C`, for which, in the assay listed under Homo sapiens [7], the Ratio Ki amounted to 10.
`Cc1c(C(=O)NCC(c2ccco2)N2CCCC2)oc2ccc(Cl)cc12` (centres undefined): the inhibition in assay [1] is 86.5%; in assay [10], 40 to 60%. For the same compound, the Ki in assay [2] (read-out: Ki) was 520 nM. Besides, in assay [9], the inhibition entry is “Active”.
As to `Oc1cccc(C(O)CNCc2c(Cl)cccc2Cl)c1` (centres undefined), the inhibition in assay [1] was 80.1%. Also, the Ki in [2] (read-out: Ki) was 2600 nM.
With `COc1ccc(CNCC(O)c2cccc(O)c2)cc1Br` (centres undefined), the Ratio Ki in the assay filed under Homo sapiens [3] was above 10; in the assay listed under Homo sapiens [6], above 10; in the assay filed under Homo sapiens [7], 10. In addition, the inhibition in [1] is 98.2%. The Ki in assay [2] (read-out: Ki) was determined as 230 nM.
As to `CCN(Cc1csc(C)n1)C(C)c1cccc(O)c1` (centres undefined), the Ratio Ki in the assay listed under Homo sapiens [3] and in the assay listed under Homo sapiens [6] was above 10 each time. The compound also yielded an inhibition in [1] of 74%. Further, the Ki was 630 nM in assay [2] (read-out: Ki) and 562 nM in assay [2] (read-out: pKi (converted)).
For the compound `NC1CCc2cc(O)ccc2C1` (centres undefined), the inhibition in assay [1] is 48.6%. The Ki in [2] (read-out: Ki) stood at 8300 nM.
The corresponding values for `Oc1ccc(CCC2CCCCN2Cc2ccc(Cl)o2)cc1` (centres undefined) are 95.3% and 500 nM.
As to `Oc1cccc(CNCc2cc3ccccc3[nH]2)c1`, the inhibition in assay [1] came out at 82.4%. Moreover, the Ki is 710 nM in assay [2] (read-out: Ki) and 676 nM in assay [2] (read-out: pKi (converted)).
In assay [1], `Cc1ccc(-c2ccccc2CN2CC3CNCC3C2)o1` (centres undefined) displayed an inhibition of 60.7%. Moreover, the Ki in [2] (read-out: Ki) was 3000 nM.
